# In the library only some 2.1% were active in any assay of this set; here they are far more common.
# aSyn 5UTR inh – 5' untranslated region of α-synuclein, MLPCN primary screen; inhibition, % (tested at 7.5 µM); alpha-synuclein 5'UTR reporter, inhibitor activity; 300,000 compounds, 0.82% hits; AID 1813; in the data active means inhibition above about 60%;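 further: H4 neuroglioblastoma cells stably carrying SNCA 5'UTR luciferase fusion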
# Shn3 inh set2 – Schnurri-3 reporter inhibition in Clone20 osteoblasts. Clone20 osteoblast Shn3 3'UTR firefly luciferase, 24 h. inhibition, % at 12.5 µM. 360,000 compounds, 0.52% hits;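 active means mean inhibition of at least 75% with every replicate also reaching 75%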
# FN deposit inh – fibronectin deposition inhibition; AH1F fibroblasts, Alexa488-fibronectin deposition fluorescence, overnight; inhibition, % at 12.6 µM; 350,000 compounds, 0.086% hits;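 active means mean inhibition across replicates of 30% or more, regardless of how many single replicates reach that level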
#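 Measured by – fluorescence 485/525 nm · System – AH1F fibroblast monolayer, labelled fibronectin deposition · Amount – 10000 cells per well · Buffer or medium – serum-reduced DMEM (2% serum) · Doses – single dose, pinned · Also added – fluorescent fibronectin at 24 nM final · Schedule – 1 h cell attachment, overnight exposure to compound and label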
# PAX8 reporter – PAX8 transcriptional activity inhibition; inhibition, % at 12.6 µM; 360,000 compounds, 1.2% hits; AID 652154; RMG-I TPO-luciferase reporter, SteadyGlo, 24 h;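 active means mean replicate inhibition at least 60% with every replicate also reaching 60%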;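 further: luciferase light reporting Pax8 driven TPO promoter activity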
# EWS-Fli block – inhibitors of EWS/Fli oncoprotein transcriptional activity; A673 NR0B1-luciferase reporter, viability-normalised; inhibition, % at 12.6 µM; 350,000 compounds, 0.67% hits; AID 651661;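 active means mean inhibition of at least 50% after viability correction, with every replicate also passing that limit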;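 further: firefly luciferase signal divided by Alamar Blue viability fluorescence both relative to DMSO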
# EBV LMP1 NFkB – reduces LMP1-driven NF-kappaB luciferase signal; 350,000 compounds, 0.69% hits; AID 504558; LMP1-induced NF-kappaB luciferase reporter cells, luminescence; inhibition, % at 12.5 µM; in the data active means inhibition above about 41%
# Hits are given with their value; – = inactive; ? = inconclusive; · = no result given.
SMILES,aSyn 5UTR inh,Shn3 inh set2,FN deposit inh,PAX8 reporter,EWS-Fli block,EBV LMP1 NFkB
O=C(Nc1ccc(F)cc1)N1CCCCN2[C@H](CO)[C@@H](c3ccc(C4=CCCCC4)cc3)[C@H]2C1,·,·,·,74,?,·
COc1ccc(C(=O)CCN2CCc3cc(OC)c(OC)cc3C2)cc1,–,–,–,71.0,–,–
O=C(C[C@H]1CC[C@H]2[C@@H](COC[C@H](O)CN2C(=O)c2ccc(F)cc2)O1)N1CCOCC1,·,·,–,–,–,·
Cc1ccc(S(=O)(=O)Nc2ccc3c(c2)C(=O)N([C@H](C)CO)C[C@H](C)[C@H](CN(C)S(=O)(=O)c2ccc(Cl)cc2)OCCCC[C@H](C)O3)cc1,·,·,–,65.6,–,·
C[C@H](CO)N1C[C@H](C)[C@H](CN(C)C(=O)Nc2ccccc2)Oc2c(NS(=O)(=O)c3ccc(F)cc3)cccc2C1=O,·,·,·,·,–,·
CCCC(=O)Nc1ccc2c(c1)OC[C@@H](C)N(Cc1cccc(F)c1)C[C@H](C)[C@@H](OC)CN(C)C2=O,·,·,–,–,–,·
COc1ccc(NC(=O)N2CCCCN3[C@@H](CO)[C@@H](c4ccc(C5=CCCC5)cc4)[C@@H]3C2)cc1,·,·,·,82,–,·
CC1CCN(Cc2c(C(=O)N/N=C/c3ccc(C(C)(C)C)cc3)nnn2-c2nonc2N)CC1,64.0,–,–,–,·,–
COc1ccc(NC(=O)/C(C#N)=C/c2cc(C)n(-c3ccc(N4CCOCC4)c([N+](=O)[O-])c3)c2C)cc1,–,–,–,–,–,44
CCCCSc1nc(C)cc(SCC(=O)N/N=C/c2cccc(OC)c2O)n1,81.1,–,·,·,·,–
C[C@H]1CN([C@@H](C)CO)C(=O)Cc2cc(N(C)C)ccc2O[C@H]1CN(C)Cc1ccc(C(=O)Nc2ccccc2N)cc1,·,·,–,·,·,·
CC1CCN(Cc2c(C(=O)N/N=C/c3ccc(C(C)C)cc3)nnn2-c2nonc2N)CC1,–,–,–,–,–,–
O=C(CCCCCCC(=O)Nc1ccccc1)NO,·,–,–,102,71,–
CC(C)c1ccc2c(c1)CCC1C(C)(CN)CCCC21C (stereo unspecified),96.7,–,–,–,58.7,–
COc1ccc2[nH]c3c4c(ccc3c2c1)C(=O)C=CC4=O,·,96,–,–,–,–
CO[C@@H]1CN(C)C(=O)c2cc(NC(=O)c3ccc(F)cc3)ccc2OC[C@@H](C)N(C(=O)c2ccc(F)cc2)C[C@@H]1C,·,·,–,–,–,·
COc1ccc2c3c(n(C)c2c1)[C@H](CO)N(C(=O)CN1CCOCC1)CC31CCN(C(=O)C2CC2)CC1,·,·,·,·,–,·
C[C@@H]1CN([C@@H](C)CO)S(=O)(=O)c2ccc(C#Cc3ccncc3)cc2O[C@H]1CN(C)C(=O)Nc1ccc2c(c1)OCO2,·,·,·,103,71,·
CCOC(=O)C1=C(CC)Nc2ccccc2N=C1NC(=O)Nc1ccc(Cl)c(Cl)c1,–,–,–,62.1,·,–
COc1ccc(-c2cc(C(F)(F)F)n3nc(C(=O)N4CCOCC4)nc3n2)cc1,·,–,·,·,·,44.1
C[C@H](CO)N1C[C@H](C)[C@H](CN(C)C)Oc2ccc(NC(=O)Cc3cn(C)c4ccccc34)cc2C1=O,·,·,·,–,·,·
C[C@H]1CN([C@@H](C)CO)S(=O)(=O)c2ccc(C#Cc3ccccc3)cc2O[C@H]1CN(C)C(=O)Nc1ccc2c(c1)OCO2,·,·,–,–,–,·
CC(=O)Nc1ccc(NC(=O)c2nc(S(=O)(=O)Cc3cccc(C)c3)ncc2Cl)cc1,–,97,–,91,61,–
Cc1ccc2c(c1)c1c3n2CCN(CCC(=O)O)C3CCC1 (stereo unspecified),–,–,–,–,–,–
C[C@@H]1CN([C@H](C)CO)C(=O)c2cc(NS(=O)(=O)c3cccs3)ccc2O[C@@H](C)CCCCO[C@H]1CN(C)Cc1ccc(Cl)c(Cl)c1,·,·,–,75,–,·
SMILES,aSyn 5UTR inh,Shn3 inh set2,FN deposit inh,PAX8 reporter,EWS-Fli block,EBV LMP1 NFkB
COc1cc([C@@H]2C[C@H]3CN(c4ccccc4)C(=O)[C@]34CCCN24)cc(OC)c1OC,–,–,–,–,–,–
CC(C)Oc1ccc(/C=N/NC(=O)c2ccc(N(Cc3ccccc3)S(C)(=O)=O)cc2)cc1,–,–,–,–,–,–
CO[C@H]1CC[C@H]2CCN(C)C(=O)[C@H](C)[C@H](OC)CN(C)C(=O)c3cc(C#N)ccc3OC[C@@H]1O2,·,·,–,–,–,·
C=CC[C@@H](CC(=O)N(CCO)Cc1ccccc1)C(=O)NC[C@H](OC(=O)[C@@H](CC=C)Cc1ccc(F)cc1)c1ccccc1,·,–,–,83.6,–,–
COc1ccc(C(=O)/C=C/C(=O)N(CC(=O)NC2CCCCC2)Cc2ccc(F)cc2)c(O)c1,71.8,–,·,–,–,–
O=[N+]([O-])c1cccc(-c2ccc(/C=N/Nc3nc(N4CCCCC4)nc(N4CCCCC4)n3)o2)c1,73,–,–,–,–,?
O=C(CSc1nc2ccccc2c(=O)n1CC1CCCO1)NCC1CCCO1 (stereo unspecified),–,–,–,·,·,–
FC(F)(F)c1nnc(-c2ccccc2)nc1Sc1ccccc1,–,–,·,·,·,–

# Bioassay records deposited in PubChem by Broad Institute.
